Rows were chosen to be rich in hits. Some 1.6% of all compounds tested hit in one or more screens of this group.
MT1-MMP act inh: blocks activation of human MT1-MMP | P50281 | HT1080 RFP-PRO-GFP cells, GFP/RFP ratio fluorescence, overnight; percent of plate control window, DMSO zero | GFP/RFP ratio change, % at 20 µM | 360,000 compounds, 0.061% hits | AID 651647;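 active = GFP/RFP ratio change of at least 30% with cell ATP level not reduced by more than half and red fluorescence within 50% of control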
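Assay system: HT1080 RFP-PRO-GFP cells. Benchmarks: DMSO vehicle wells and RFP-L50D-GFP reporter cell wells. Times: overnight cell settling, then overnight compound exposure, 37 °C, 5% CO2. Compound: 20 µM single dose, 1% DMSO. Read-out basis: GFP/RFP fluorescence ratio.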
bovine MsrA act: bovine methionine sulfoxide reductase A activation; 360,000 compounds, 0.3% hits; activation, % at 10.6 µM; AID 602163; purified bovine MsrA, absorbance read-out; in the data active = activation above about 7.5%
SKN-1 block: C. elegans SKN-1 inhibition. C. elegans VP596 Pgst-4::GFP/RFP ratio, acrylamide-induced, 24 h. inhibition, % at 21.8 µM. 360,000 compounds, 0.49% hits;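 active = interference check ratio from 0.5 to 1.5 plus GFP to RFP signal ratio inhibition reaching or exceeding a fixed threshold, cut at about 30% in these data, passing the limit was not always enough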
p-CIP stab down: p/CIP protein destabilization; 290,000 compounds, 0.01% hits; decrease of EGFP signal, % at 10 µM; F442A p/CIP-EGFP cells, EGFP fluorescence, 16 h;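 active = EGFP signal decrease of at least 30% at 10 µM or well 3 SD below plate mean, unless failing retest; inactive = the rest, including hits failing retest or dose response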
Target sequence (Q05BA5 1-1403): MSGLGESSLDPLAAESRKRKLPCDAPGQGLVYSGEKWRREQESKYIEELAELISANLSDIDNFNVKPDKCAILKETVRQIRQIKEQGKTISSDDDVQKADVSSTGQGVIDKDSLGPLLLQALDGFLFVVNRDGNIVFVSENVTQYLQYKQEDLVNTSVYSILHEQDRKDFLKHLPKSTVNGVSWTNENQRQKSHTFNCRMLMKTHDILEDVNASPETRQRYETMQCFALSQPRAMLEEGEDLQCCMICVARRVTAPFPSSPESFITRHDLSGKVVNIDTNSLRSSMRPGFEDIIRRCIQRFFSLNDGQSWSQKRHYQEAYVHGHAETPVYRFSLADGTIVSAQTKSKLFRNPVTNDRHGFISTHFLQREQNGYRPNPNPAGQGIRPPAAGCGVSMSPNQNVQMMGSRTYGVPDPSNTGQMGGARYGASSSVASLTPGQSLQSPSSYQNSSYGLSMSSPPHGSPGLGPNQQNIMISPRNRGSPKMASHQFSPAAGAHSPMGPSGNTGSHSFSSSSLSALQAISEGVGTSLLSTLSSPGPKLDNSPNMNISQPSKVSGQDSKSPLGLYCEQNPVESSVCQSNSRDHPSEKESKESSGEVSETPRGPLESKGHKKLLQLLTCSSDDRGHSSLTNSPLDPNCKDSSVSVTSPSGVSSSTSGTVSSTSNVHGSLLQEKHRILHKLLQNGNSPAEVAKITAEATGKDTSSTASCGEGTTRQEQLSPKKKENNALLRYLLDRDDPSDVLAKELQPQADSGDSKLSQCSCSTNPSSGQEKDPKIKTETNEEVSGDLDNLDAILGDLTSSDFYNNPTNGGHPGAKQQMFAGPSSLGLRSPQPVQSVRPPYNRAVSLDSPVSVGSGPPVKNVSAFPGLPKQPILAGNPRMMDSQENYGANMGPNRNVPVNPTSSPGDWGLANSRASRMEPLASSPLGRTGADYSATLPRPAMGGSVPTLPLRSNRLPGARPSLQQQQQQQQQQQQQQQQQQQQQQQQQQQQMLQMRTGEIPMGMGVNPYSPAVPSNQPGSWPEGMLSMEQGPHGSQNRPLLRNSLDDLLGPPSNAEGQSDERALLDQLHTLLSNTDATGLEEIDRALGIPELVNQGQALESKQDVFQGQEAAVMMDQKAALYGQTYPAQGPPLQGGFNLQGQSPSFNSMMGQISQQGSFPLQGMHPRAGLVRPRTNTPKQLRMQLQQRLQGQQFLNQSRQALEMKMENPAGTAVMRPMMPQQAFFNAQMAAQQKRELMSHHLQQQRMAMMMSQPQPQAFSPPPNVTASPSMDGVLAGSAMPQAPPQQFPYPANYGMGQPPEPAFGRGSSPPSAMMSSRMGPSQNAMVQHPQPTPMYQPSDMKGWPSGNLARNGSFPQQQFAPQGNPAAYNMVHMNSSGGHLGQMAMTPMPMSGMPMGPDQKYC
MsrA inhibitor: inhibits bovine methionine sulfoxide reductase A; purified bovine MsrA, absorbance read-out; inhibition, % at 15.5 µM; 360,000 compounds, 0.75% hits
MT1-MMP act val: validation of inhibitors of human MT1-MMP activation. shares compounds with MT1-MMP act inh. HT1080 RFP-PRO-GFP cells, GFP and RFP fluorescence ratio, overnight. inhibition, % at 20 µM. 200 compounds, 10% hits. AID 652235;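 active = inhibition of at least 50% in the primary cell screen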
MsrA inh confirm: bovine MsrA inhibition, confirmed | AID 651822 | purified bovine MsrA, absorbance read-out | 2,300 compounds, 41% hits | shares compounds with MsrA inhibitor | inhibition, % at 15.5 µM;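 also: coupled to thioredoxin reductase with NADPH and selenocystamine and DMSO as substrate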
A number is an active result; . = inactive; / = no result given. Rule as the data show it, unless noted: active = inhibition above about 4.5%; inactive = the rest.

SMILES | MT1-MMP act inh | bovine MsrA act | SKN-1 block | p-CIP stab down | MsrA inhibitor | MsrA inh confirm | others
COc1cc(/C=C/C(=O)Nc2ccc(S(=O)(=O)Nc3ncccn3)cc2)ccc1OCC#N | . | . | . | / | 4.9 | .
CC1(C)OC(=O)C2=C(CC(CCc3ccccc3)OC2c2cccc(C(F)(F)F)c2)O1 (stereo not drawn) | / | / | / | / | . | /
COC(=O)N1C[C@H](OC(=O)c2ccc(-c3ccccc3)cc2)[C@H]2C[C@@H]1c1ccccc1O2 | / | / | / | / | . | /
CCOC(=O)c1c2c3c(c(Cl)ccc3[nH]c1=O)C(=O)c1ccccc1-2 | 44.2 | . | . | . | . | / | MT1-MMP act val=.
COc1cc(/C=N/NC(=O)c2cc[n+]([O-])cc2)ccc1O | . | . | . | . | 7.5 | 5.2
CC1=NN(c2ccccc2)C(=O)C1N=Nc1ccc(N)cc1 (stereo not drawn) | 52.5 | . | 40.6 | . | . | / | MT1-MMP act val=62.4
O=C(O)COc1ccc(-c2nccc(-c3ccccn3)n2)cc1 | . | . | . | . | . | /
O=c1[nH]cnc2nn(C3OC(CO)C(O)C3O)nc12 (stereo not drawn) | / | / | / | / | . | /
O=S1(=O)CCSC[C@@H](CN2CCN(c3ccccc3)CC2)N1 | / | / | / | / | . | /
O=C(N/N=C\C=C\c1ccc2c(c1)OCO2)c1ccc(F)cc1 | . | . | . | . | 6.4 | 4.9
NS(=O)(=O)c1ccc(N/N=C/c2ccc[nH]2)c([N+](=O)[O-])c1 | / | . | . | . | 5.1 | 5.5
O=C(Cc1c[nH]c2ccccc12)Nc1ccc(Nc2cccnc2)c(-c2ccc(OC(F)(F)F)cc2)c1 | / | / | / | / | . | /
COC(=O)[C@]12C[C@H](CC(=O)N3CCSCC3)C(=O)N(CCC3=CCCCC3)C1=C[C@H](C(C)(C)C)O[C@@H]2C | / | / | / | / | . | /
COc1cc(/C=N/NC(=O)c2cn(-c3cccc(C)n3)cn2)ccc1O | . | . | . | . | 4.7 | .
Cc1c(N=C/C=C2\N(C)c3ccccc3C2(C)C)c(=O)n(-c2ccccc2)n1C | . | . | . | . | 6.1 | 4.9
O=[N+]([O-])c1ccc(N2CCCC2)c([N+](=O)[O-])c1 | . | . | . | / | 9.0 | 5.5
Nc1[nH]c(C(=O)c2ccccc2)c(-c2ccccc2Br)c1C(=O)c1cccs1 | / | / | / | / | . | /
O=C(N/C(=C/c1ccc(Br)cc1)c1nc2ccccc2[nH]1)c1ccco1 | . | . | . | . | 5.9 | .
COCc1[nH]nc2c1C(c1ccc(F)cc1)NC2=O (stereo not drawn) | / | / | / | / | . | /
O=S1(=O)N[C@@H](Cc2ccccc2)COc2cc(NC3CC3)ccc21 | / | / | / | / | . | /
CCC(C)NC(=O)CSc1nc(-c2cccs2)cc(C(F)(F)F)n1 (stereo not drawn) | . | . | . | . | 6.2 | .
O=C(C=Cc1ccc(O)c(O)c1)NCC(=O)NC(Cc1ccccc1)C(=O)O (stereo not drawn) | / | / | / | / | . | /
C=CCN1C(=O)[C@]2(OCCC=C[C@H]2C)c2cc(OC)ccc21 | / | / | / | / | . | /
CC(=O)Nc1ccc(C=NNc2ccc(S(=O)(=O)Nc3ccccc3C(=O)O)cc2[N+](=O)[O-])cc1 | . | . | . | / | 6.0 | 4.9
COc1ccc(C(=O)N/C(=C/c2cccs2)c2nc3ccccc3[nH]2)cc1OC | . | . | . | . | 5.3 | .
SMILES | MT1-MMP act inh | bovine MsrA act | SKN-1 block | p-CIP stab down | MsrA inhibitor | MsrA inh confirm | others
CCOc1ccccc1C(=O)Nc1ccc(S(=O)(=O)N2CCN(C)CC2)cc1 | . | . | . | . | . | /
COCCNC(=S)N(C)[C@H]1C[C@H]2c3[nH]c4c(-c5ccccc5)cccc4c3CCN2C[C@H]1[C@H](C)O | / | / | / | / | . | /
COCCn1c(SCC(=O)Nc2ccc3c(c2)OCCO3)nc2c(c1=O)SC(C)C2 (stereo not drawn) | . | . | . | . | 5.2 | .
O=C(N=Nc1c(O)[nH]c2ccccc12)c1ccccc1NS(=O)(=O)c1cccs1 | . | . | . | . | 4.8 | .
Cc1nc2c(=O)n(C)c(=O)n(C)c2nc1Cl | . | . | . | . | 4.7 | .
CCCCCCCCN1C(=O)[C@@H](CC(=O)NCC2CCCCC2)C[C@@]2(C(=O)OC)C1=C[C@H](C(C)(C)C)O[C@@H]2C | / | / | / | / | . | /
CCC(=O)/C=C1/Sc2ccc(OC)cc2N1CC | . | . | . | . | 4.7 | .
CCOC(=O)N=Nc1c2ccccc2c2nc3no[nH]c3nc12 | . | . | . | / | 14 | 18
COc1ccc(/C=N/NC(=O)c2cc3c(OC)ccc(OC)c3[nH]2)cc1O | . | . | . | . | 6.6 | 5.8
C[C@@H]1CN([C@@H](C)CO)C(=O)CCCn2cc(nn2)CO[C@H]1CN(C)C(=O)Cc1ccccc1 | / | / | / | / | . | /
CCOC(=O)c1c2c3c(cccc3[nH]c1=O)C(=O)c1ccccc1-2 | . | . | . | . | . | /
C[C@@H]1CCCCO[C@H](CN(C)C(=O)C2CCCCC2)[C@@H](C)CN([C@H](C)CO)C(=O)c2cc(NS(=O)(=O)c3cccs3)ccc2O1 | / | / | / | / | . | /
Cc1cccc(C(=O)Nc2cc(Cl)ccc2-n2cncn2)c1[N+](=O)[O-] | . | . | . | / | 7.3 | 4.8
CC1C(=O)N(Cc2cn(CC3CCCCC3)nn2)CCS(=O)(=O)N1Cc1ccc(-c2ccc(Cl)cc2)cc1 (stereo not drawn) | 39.6 | . | . | / | / | / | MT1-MMP act val=.
O=C(Nc1nccs1)c1cnc2sccn2c1=O | . | . | . | / | 5.8 | 5.7
COc1cccc(C(=O)NNc2c3ccccc3nc3ccccc23)c1 | . | . | . | . | . | /
CC(C)Oc1ccc(/C=N/NC(N)=S)cc1 | . | . | . | . | 4.8 | .
O=C(O)c1cccc(N/N=C/c2sc(N3CCOCC3)nc2-c2ccccc2)c1 | . | . | . | . | 18.9 | 16.9
Cc1cc(N2CCNC[C@H]2C)ccc1N1CCN(Cc2ccccc2)[C@H](C)C1 | / | / | / | / | . | /
CCOc1ccccc1-c1cc(C(=O)N/N=C/c2ccc3c(c2)OCO3)c2ccccc2n1 | / | . | . | . | . | /
CN1CCS/C1=C\C=C1/SC(=S)N(CC(=O)O)C1=O | . | . | . | . | . | /
COc1cc(/C=N/N(C)c2ccccc2)ccc1O | . | . | . | . | 5.3 | .
Cc1ccc(-c2nc3ccccc3n2C)o1 | . | . | . | . | . | /
CCOC(=O)C1=C(C(=O)OCC)C2N(Cc3ccc(C#N)cc3)c3ccccc3[C@@]23C[C@@H](C(=O)OC)N(S(=O)(=O)c2ccccc2)C3=N1 (stereo partly drawn) | / | / | / | / | . | /
CCOC(=O)c1c(NC(=O)C(=O)N/N=C/c2ccc(OCC)cc2)sc2c1CCCCC2 | . | . | . | . | . | /
COc1cc(/C=N/NC(=O)c2cccc(C(=O)N/N=C/c3ccc(O)c(OC)c3)n2)ccc1O | . | . | . | . | 6.6 | .

Source: PubChem BioAssay (several laboratories)
